Hits are enriched below; roughly 2% of the tested compounds scored in any of these assays.
LYP act = LYP (human) phosphatase activation | Q9Y2R2 | recombinant LYP, DiFMUP fluorescence; 0 = plate median, 100 = signal doubled | activation, % at 2 µM | 96,000 compounds, 0.11% hits;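 active = activation at 2 µM above a set limit, the mean plus 5 SD, cut at about 37% in these data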
LYP inh 2 = inhibitors of human LYP (PTPN22) phosphatase; Q9Y2R2; recombinant LYP catalytic domain, DiFMUP fluorescence; inhibition, % at 2 µM; 96,000 compounds, 0.21% hits;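 active = inhibition at 2 µM at or above a set limit, the screen mean plus 3 SD, cut at about 24% in these data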;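 also: 0% = DMSO with enzyme and 100% = enzyme fully blocked by orthovanadate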
HIV Rev-RRE inh = disrupts HIV-1 Rev binding to RRE RNA; P05866; Rev peptide-RRE RNA binding, FRET; inhibition, % at 8 µM; 97,000 compounds, 0.79% hits; AID 704;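 active = inhibition above the screen-wide mean plus 3 SD, cut at about 35% in these data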;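 also: 0% = median DMSO wells and 100% = median Neomycin B control wells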
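Assay system: labelled RRE RNA duplex and labelled Rev peptide / Medium: HEPES pH 7.5 salt buffer with EDTA / Reagent: labelled Rev peptide / Schedule: 5 + 15 min at 25 °C / Signal: FRET, excitation 480 nm, emission 540 nm donor and 671 nm acceptor / Benchmarks: DMSO and neomycin B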
PLK1 PBD inh = blocks phosphopeptide binding to human Plk1 polo box domain | AID 693 | P53350 | 97,000 compounds, 0.13% hits | inhibition, %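 (tested at about 20 µM)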 | Plk1 PBD phosphopeptide binding, fluorescence polarization; in the data active = inhibition above about 34%, passing the limit was not always enough
PLK1 kinase inh = PLK1 (human) kinase inhibition; inhibition, % at 10 µM; 97,000 compounds, 0.53% hits; recombinant PLK1 kinase, TR-FRET peptide phosphorylation;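 active = inhibition of 50% or more in the single-concentration screen; inactive = inhibition below 50%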;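 also: 0% = DMSO max control and 100% = H-89 dihydrochloride min control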
EphB4 antag = blocks human EphB4 binding to ephrin-B2; P54760; EphB4 LBD / TNYL-RAW-Alexa532 peptide, fluorescence polarization; inhibition, % at 7 µM; 97,000 compounds, 0.15% hits; AID 720;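 active = inhibition above the screen-wide mean inhibition plus 3 SD, cut at about 15% in these data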;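 also: 0% = DMSO wells and 100% = excess unlabeled TNYL-RAW peptide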
Target sequence (P54760 whole entry, looked up, the tested form may be a part): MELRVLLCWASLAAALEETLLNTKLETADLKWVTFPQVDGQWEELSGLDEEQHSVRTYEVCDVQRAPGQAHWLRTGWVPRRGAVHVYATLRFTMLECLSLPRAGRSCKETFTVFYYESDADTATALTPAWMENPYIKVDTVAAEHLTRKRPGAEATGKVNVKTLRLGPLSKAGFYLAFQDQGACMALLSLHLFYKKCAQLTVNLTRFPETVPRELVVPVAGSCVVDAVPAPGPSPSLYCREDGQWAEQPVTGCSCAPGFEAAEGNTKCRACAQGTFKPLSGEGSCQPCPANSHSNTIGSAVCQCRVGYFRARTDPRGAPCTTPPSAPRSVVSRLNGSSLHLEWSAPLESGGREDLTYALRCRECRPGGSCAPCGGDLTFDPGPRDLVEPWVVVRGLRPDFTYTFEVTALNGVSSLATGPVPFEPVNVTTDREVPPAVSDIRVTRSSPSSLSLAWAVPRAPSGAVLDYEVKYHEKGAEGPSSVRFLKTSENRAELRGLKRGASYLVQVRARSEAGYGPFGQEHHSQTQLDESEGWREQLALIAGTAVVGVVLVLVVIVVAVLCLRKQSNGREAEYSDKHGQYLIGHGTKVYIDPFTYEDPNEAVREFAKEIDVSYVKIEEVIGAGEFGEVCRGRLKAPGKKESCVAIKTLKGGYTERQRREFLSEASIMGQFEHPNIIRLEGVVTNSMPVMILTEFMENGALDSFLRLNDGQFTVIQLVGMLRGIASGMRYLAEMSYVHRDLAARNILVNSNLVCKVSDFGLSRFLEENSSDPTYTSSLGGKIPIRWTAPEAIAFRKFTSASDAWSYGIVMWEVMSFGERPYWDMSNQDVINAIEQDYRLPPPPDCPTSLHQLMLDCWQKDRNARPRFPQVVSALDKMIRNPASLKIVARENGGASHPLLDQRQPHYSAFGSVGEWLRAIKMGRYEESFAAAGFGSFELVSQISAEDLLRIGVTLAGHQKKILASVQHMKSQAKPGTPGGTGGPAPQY
The depositor's hits bear a star; [ ] = dose if it differs, or a comment.

Results for C=CCSc1nnc(-c2c[nH]c3ccccc23)n1CCOC ?
LYP act: 20; LYP inh 2: -21; HIV Rev-RRE inh: 0; PLK1 PBD inh: -18; PLK1 kinase inh: 3; EphB4 antag: -6

How did COc1ccc2c(c1)OC13CCCCC1C2C(C(=O)c1ccccc1)C(=O)N3 (stereo not given) do in these assays?
LYP act: -3; LYP inh 2: 0; HIV Rev-RRE inh: -1; PLK1 PBD inh: 31; PLK1 kinase inh: -13; EphB4 antag: 1

How did CSc1ccc(C2NC(=O)c3c(sc4c3CCN(C)C4)N2)cc1 (stereo not given) do in these assays?
LYP act: -7; LYP inh 2: 4; HIV Rev-RRE inh: 84*; PLK1 PBD inh: -18; PLK1 kinase inh: -12; EphB4 antag: 0

What do the screens show for `OCCCc1nc2n(n1)C(c1cccs1)C=C(c1ccc(Br)cc1)N2` (stereo not given)?
LYP act: -5; LYP inh 2: 4; HIV Rev-RRE inh: 135*[fluorescence artefact?]; PLK1 PBD inh: -149; PLK1 kinase inh: -28; EphB4 antag: 4

What do the screens show for `CCOC(=O)c1oc2ccccc2c1NC(=O)CN1CCN(C)CC1`?
LYP act: -4; LYP inh 2: 3; HIV Rev-RRE inh: 2; PLK1 PBD inh: 6; PLK1 kinase inh: -3; EphB4 antag: -4

Results for CCOC(=O)c1ccc(NCn2c(=O)oc3ccccc32)cc1 ?
LYP act: 2; LYP inh 2: -2; HIV Rev-RRE inh: 55*; PLK1 PBD inh: 5; PLK1 kinase inh: -8; EphB4 antag: -9

What do the screens show for `Oc1sc(C=Nc2ccc(F)cc2)c2ccccc12`?
LYP act: 0; LYP inh 2: 1; HIV Rev-RRE inh: 109*[fluorescence artefact?]; PLK1 PBD inh: -8; PLK1 kinase inh: -10; EphB4 antag: -4

How did O=C(O)CCC(=O)N1CCN(c2nc(-c3ccccc3Cl)c3cc(Br)ccc3n2)CC1 do in these assays?
LYP act: -1; LYP inh 2: 6; HIV Rev-RRE inh: 0; PLK1 PBD inh: 2; PLK1 kinase inh: -15; EphB4 antag: 16*

How did Cc1cc(C)c2c(N)c(C(=O)Nc3nccs3)sc2n1 do in these assays?
LYP act: -3; LYP inh 2: 2; HIV Rev-RRE inh: -1; PLK1 PBD inh: 8; PLK1 kinase inh: -15; EphB4 antag: 5

What do the screens show for `COC(=O)C1=C(CSc2nc3c(cc2C#N)CN(C)CC3)OC(N)=C(C#N)C1c1ccccc1F` (stereo not given)?
LYP act: -9; LYP inh 2: 10; HIV Rev-RRE inh: 54*; PLK1 PBD inh: -26; PLK1 kinase inh: 0; EphB4 antag: -4

How did C=CCNC(=S)NNC(=O)c1cccn(Cc2ccc(Cl)cc2)c1=O do in these assays?
LYP act: -52; LYP inh 2: 53*; HIV Rev-RRE inh: 1; PLK1 PBD inh: -5; PLK1 kinase inh: -3; EphB4 antag: -1

What do the screens show for `Cc1nc2ccc(S(=O)(=O)NCC(=O)N3CCC(C)CC3)cc2s1`?
LYP act: -2; LYP inh 2: 2; HIV Rev-RRE inh: -1; PLK1 PBD inh: 7; PLK1 kinase inh: -11; EphB4 antag: -2

How did CC1CCC(C(=O)NC(C(=O)NCc2cccnc2)C(C)C)CC1 (stereo not given) do in these assays?
LYP act: 8; LYP inh 2: -9; HIV Rev-RRE inh: 0; PLK1 PBD inh: 18; PLK1 kinase inh: 5; EphB4 antag: -7

How did CCCCNC(=O)CS(=O)Cc1nc(-c2cccs2)oc1C (stereo not given) do in these assays?
HIV Rev-RRE inh: 8; PLK1 PBD inh: 3; PLK1 kinase inh: 59*; EphB4 antag: 3

How did Cn1c(SCC(=O)c2ccccc2)nnc1-c1cccc(N)c1 do in these assays?
LYP act: -3; LYP inh 2: 5; HIV Rev-RRE inh: 4; PLK1 PBD inh: -1; PLK1 kinase inh: -6; EphB4 antag: 1

What do the screens show for `CCC(CC)c1nnc(NC(=O)c2c(C)nn(Cc3ccccc3Cl)c2C)s1`?
LYP act: -3; LYP inh 2: 3; HIV Rev-RRE inh: -1; PLK1 PBD inh: -9; PLK1 kinase inh: -11; EphB4 antag: -6

How did Cc1cccc2cc3c(N)c(C(=O)N4CCOCC4)sc3nc12 do in these assays?
LYP act: -2; LYP inh 2: 1; HIV Rev-RRE inh: 50*; PLK1 PBD inh: 4; PLK1 kinase inh: -3; EphB4 antag: -3

Screening data: PubChem, several laboratories
